Bioassay records: PubChem, several laboratories
CRFBP-R2 agonist: CRF-BP/CRF-R2 complex agonism; HEK293 CRF-R2/CRF-BP, calcium dye fluorescence (FLIPR); percent of saturating CRF peptide response; activation, % at 13.2 µM; 350,000 compounds, 0.46% hits; AID 588473;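 active = activation of at least 50%, plus an integration ratio under a set limit after plate pattern correction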
OXTR potentiate: potentiators of human oxytocin receptor; P30559; CHO-OTR cells, Fluo-8 calcium fluorescence, potentiator mode; 0% = oxytocin EC15, 100% = EC100; activation, % at 3 µM; 320,000 compounds, 0.061% hits; AID 2445;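 active = activation above that plate's cutoff, the mean activation of tested compounds plus 3 SD, cut at about 6.6% in these data, passing the limit was not always enough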
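Material: CHO-OTR cells, human receptor; compound dosing: single dose, 3.0 µM nominal final compound concentration; schedule: 6 min compound pre-incubation at room temperature, 100 s kinetic read; measured by: kinetic Fluo-8 calcium fluorescence; read-out basis: % activation vs EC15 and EC100 oxytocin; controls: EC15 oxytocin alone as 0%, 75 nM oxytocin as 100%; replicates: singlicate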
V1aR counter: activates human V1a receptor in oxytocin agonist counter-screen | P37288 | CHO-V1R cells, Fluo-8 calcium fluorescence, agonist mode; 0% DMSO, 100% 3 nM vasopressin | activation, % at 3 µM | 320,000 compounds, 0.25% hits;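 active = activation above the mean activation of all tested compounds plus 3 SD, per screening run, cut at about 20% in these data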;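 note: signal is peak over basal fluorescence ratio across a 100 second FLIPR read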
Target sequence (P37288 whole entry, looked up): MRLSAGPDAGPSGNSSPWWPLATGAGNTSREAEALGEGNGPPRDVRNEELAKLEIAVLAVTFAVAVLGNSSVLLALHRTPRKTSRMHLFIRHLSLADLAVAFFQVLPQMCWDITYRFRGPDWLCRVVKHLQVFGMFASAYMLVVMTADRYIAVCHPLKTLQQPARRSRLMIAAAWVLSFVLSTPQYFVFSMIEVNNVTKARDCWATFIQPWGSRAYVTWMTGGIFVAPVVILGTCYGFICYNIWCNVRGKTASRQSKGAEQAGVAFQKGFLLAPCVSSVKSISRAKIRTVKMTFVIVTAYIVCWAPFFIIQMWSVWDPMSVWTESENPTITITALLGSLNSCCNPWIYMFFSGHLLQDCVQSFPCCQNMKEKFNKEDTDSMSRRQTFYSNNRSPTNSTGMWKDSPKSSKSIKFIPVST
OXTR agonist: agonists of human oxytocin receptor | P30559 | CHO-OTR cells, Fluo-8 calcium fluorescence; normalized: DMSO 0%, oxytocin 100% | activation, % at 3 µM | 320,000 compounds, 0.32% hits | AID 2435;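 active = activation above the mean of all tested compounds plus 3 SD, cutoff set per screening run, cut at about 20% in these data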;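 note: peak over basal fluorescence ratio from a 100 s FLIPR kinetic read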
TRPML3 ag: human mucolipin-3 channel agonism. AID 1448. activation, % at 3 µM. HEK293 TRPML3-YFP, Fluo-8 calcium fluorescence; 100% = the carbachol control signal. 220,000 compounds, 0.29% hits. Q8TDD5;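 active = activation above its plate's cutoff, the mean activation of the plate's test wells plus 3 SD, cut at about 12% in these data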
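Material: TRPML3-YFP stable HEK293 cells | Dosing: One concentration, 3 µM nominal, 0.3% DMSO | Timing: 125 s total fluorescence read per well | Technique: Fluo-8 calcium dye fluorescence, ex 470-495, em 515-575 nm | Measure: Percent activation from peak-to-basal fluorescence ratio, scaled between DMSO and carbachol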
zfTRPN1 agonist: activates the zebrafish TRPN1 channel; HEK293 zebrafish TRPN1-YFP, Fluo-8 calcium fluorescence; 100% = response to 87 µM carbachol; 220,000 compounds, 0.18% hits; activation, % at 3 µM;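 active = activation above its plate's cutoff, the mean activation of test wells on that plate plus 3 SD, cut at about 19% in these data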
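Control set: carbachol 87 µM as high control, DMSO as low control; system: HEK293 stable line with zebrafish TRPN1-YFP; read-out: % activation versus carbachol response; detection: intracellular calcium fluorescence with Fluo-8; doses: single test compound dose, 3 µM nominal, 0.3% DMSO; schedule: dye 1 h 37 °C plus 30 min RT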
Numbers stand for hits; – = inactive; · = no result shown. Compounds with a hit are over-represented: about 0.85% of the library has one in this group of screens.

SMILES	CRFBP-R2 agonist	OXTR potentiate	V1aR counter	OXTR agonist	TRPML3 ag	zfTRPN1 agonist
CCCCC1CCC(C(=O)N(C)CC(=O)Nc2cccc(F)c2)CC1 (configuration not stated)	–	–	–	–	·	·
Cc1c(O)cc2c(c1O)C(=O)CC(c1ccccc1)O2 (configuration not stated)	105.3	–	47.7	58.9	·	·
NC(=Nc1nc(-c2ccccn2)cc2ccccc12)c1ccccn1	–	·	·	·	·	·
CCc1ccc(O)c(N=Cc2cccc(C)c2O)c1	–	–	–	–	–	–
O=C(Nc1ccc(NC(=O)c2cccc([N+](=O)[O-])c2)cc1)c1cccc([N+](=O)[O-])c1	–	–	–	–	·	·
COc1ccc(C2SCCN2C(=S)Nc2ccc(Cl)cc2)cc1 (configuration not stated)	–	–	–	–	–	–
COc1ccc2c(n1)Sc1nc3ccccc3nc1N2	228	–	56	86	29	57
CCN1/C(=C\c2ccc3cc(C)ccc3[n+]2CC)Sc2cc(C)c(C)cc21	114	·	·	·	–	–
Cc1c(C(=O)O)sc2nc(-c3cccs3)cc(C(F)(F)F)c12	–	–	–	–	·	·
CCN1/C(=C/c2ccc3cc(C)cc(C)c3[n+]2CC)Sc2cc(C)ccc21	182	·	·	·	15	50
O=C(N/N=C/c1cc(Br)cc(Br)c1O)c1ccncc1	166.5	–	–	–	–	–
Cc1ccc2nc(/C(C#N)=C\c3ccc(N4CCOCC4)o3)[nH]c2c1	–	–	30	43	–	–
COC(=O)C1=NN(C(=O)c2ccc(Cl)cc2)C(O)(c2ccccc2)C1 (configuration not stated)	72	–	–	–	–	–
C[C@@H]1CN([C@@H](C)CO)S(=O)(=O)c2ccc(Br)cc2O[C@H]1CN(C)Cc1ccccn1	–	·	·	·	·	·
CCN1/C(=C/c2ccc3cccc(C)c3[n+]2CC)Sc2ccccc21	205	–	–	–	18	32
O=C(NC(=O)c1ccccc1O)c1ccc(C(F)(F)F)cc1	54.6	–	–	–	–	–
Cc1c(NC(=O)c2ccc([N+](=O)[O-])o2)cccc1-c1nc2ncccc2o1	–	–	–	–	·	·
COc1ccccc1-c1cc2nc(-c3ccccc3)cc(N3CCN(C(=O)c4ccoc4)CC3)n2n1	–	·	·	·	·	·
COc1cccc(NC(=O)c2nnn(Cc3ccc(Br)cc3F)c2N)c1	–	–	29.0	27.4	–	–
CC1CCN(C(=O)c2ccc3c(c2)OCO3)CC1	–	–	–	–	·	·
COC(=O)c1c(C)[nH]c(O)c1C=Nc1ccc(Oc2ccccc2)cc1	59.3	–	–	–	–	–
Cc1ccc(C(C)C)c2c1C(c1ccc3c(c1)OCO3)CC(=O)O2 (configuration not stated)	66	·	·	·	·	·
N#Cc1ccc(CN2CCN(C(=O)c3ccc(S(=O)(=O)NCc4ccco4)cc3)CC2)cc1	–	–	–	–	·	·
O=C(COc1ccc(Cl)cc1)NCCS(=O)(=O)N1CCN(c2ccccc2F)CC1	–	–	–	–	·	·
Cc1cc(C)nc(/N=C(\N)Nc2ccc(OCc3ccccc3)cc2)n1	124.4	–	76.8	75.1	101.5	111.5
SMILES	CRFBP-R2 agonist	OXTR potentiate	V1aR counter	OXTR agonist	TRPML3 ag	zfTRPN1 agonist
O=c1c2ccc(Cl)cc2nc(-c2ccc([N+](=O)[O-])cc2)n1O	59.2	–	–	–	–	–
Cc1ccc(NS(=O)(=O)c2ccc(C(=O)OCC(=O)Nc3cc(C)on3)cc2)cc1	–	·	·	·	–	22.5
COc1ccc(OC)c(S(=O)(=O)N2CCN(c3ccccc3OC)CC2)c1	–	–	–	–	·	·
COC1=C/C(=C/c2c(N)n3nc(CC(=O)N4CCCCC4)sc3nc2=O)C=CC1=O	–	–	–	–	·	·
COCC(=O)Nc1cc(Cl)ccc1C	–	–	–	–	–	–
Clc1ccc(-c2nnnn2-c2ccc(Cl)cc2)cc1	–	–	–	–	–	–
Cc1ccc(-n2c3nc(=O)[nH]c(=O)c-3cc3cc([N+](=O)[O-])ccc32)cc1C	57.7	–	–	–	–	–
CC(Oc1ccc(Br)cc1)C(=O)Nc1ccc(S(=O)(=O)N(C)C2CCN(C)CC2)cc1 (configuration not stated)	96	–	47	64	·	·
CCOC(=O)C1(CC2CCCCO2)CCN(Cc2cc3ccccc3[nH]2)CC1 (configuration not stated)	126	–	28	31	24	30
